Measured values taken from ChEMBL document CHEMBL2176974, “A bactericidal guanidinomethyl biaryl that alters the dynamics of bacterial FtsZ polymerization” (J Med Chem, 2012).
Values after ≈ are worked out from the molar mass of the structure shown.

Legend:
[1] = Selectivity index, ratio of Kd for Enterococcus faecalis FtsZ to Kd for Staphylococcus aureus FtsZ
Outline: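 Buffer was 50 mM Tris·HCl pH 7.4, 50 mM KCl, 2 mM magnesium acetate. Kd came from nonlinear least-squares fits, and the index is the ratio of the two Kd values.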

[2] = test system: Enterococcus faecalis; test: microbe, parasite or virus in culture; format: functional; conditions: ATCC 51575, 24 h

CC(C)(C)c1ccc(-c2cccc(CNC(=N)N)c2)cc1
Ratio [1]: 6
MIC [2]: 4 µg/mL (≈ 14.2 µM)
